Screening results (PubChem BioAssay)
GSK3B inh: human GSK3beta kinase inhibition; P49841; GST-GSK3beta kinase, ADP-Glo luminescence, 60 min; stronger effect = lower value; activity score (negative = inhibition), % at 10 µM; hit rate 0.038% among 300,000;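 active means more than half of replicate wells score below -50%, meaning over 50% inhibition versus plate controls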;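 further: 0% = median DMSO wells and -100% = median GW8510 positive control wells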
Target sequence (P49841 whole entry, looked up): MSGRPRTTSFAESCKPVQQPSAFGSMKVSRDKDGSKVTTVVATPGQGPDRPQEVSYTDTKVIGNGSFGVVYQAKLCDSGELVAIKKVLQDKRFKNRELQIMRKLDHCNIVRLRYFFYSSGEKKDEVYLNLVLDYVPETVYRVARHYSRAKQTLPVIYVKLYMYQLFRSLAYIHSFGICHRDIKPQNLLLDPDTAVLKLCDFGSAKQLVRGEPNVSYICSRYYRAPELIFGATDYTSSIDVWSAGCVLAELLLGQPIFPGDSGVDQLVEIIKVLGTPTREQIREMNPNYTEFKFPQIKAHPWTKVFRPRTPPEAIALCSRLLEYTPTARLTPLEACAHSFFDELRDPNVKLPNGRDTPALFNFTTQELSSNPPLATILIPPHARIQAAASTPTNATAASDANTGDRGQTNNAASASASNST
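Test system: GST-fused GSK3beta enzyme, cell-free | Quantity: 1.6 ng GST-GSK3beta enzyme per well | Reagent: 25 µM ATP with peptide substrate | Schedule: 60 min enzyme reaction, room temperature | Signal: Luminescent ADP-Glo measurement of ADP formed | Read-out basis: Score relative to plate controls | Control set: DMSO and 20 µM GW8510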
Arr AP2 block: inhibitors of human beta-arrestin and AP2 interaction; hit rate 0.31% among 340,000; FITC-arrestin peptide / GST-AP2 beads, flow cytometry; AP2 beta2 appendage carries R879A mutation; inhibition, % at 10 µM;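 active means inhibition above a set limit, near 3 SD of compounds lacking own fluorescence, cut at about 54% in these data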;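 further: plate controls were DMSO wells for no effect and 5 µM unlabelled arrestin peptide for full effect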
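System: GST-AP2 R879A glutathione beads. Medium: PBS with 0.05% Tween 20 and 0.1% BSA. Also added: FITC-arrestin peptide, 50 nM. Incubation: 12 min plus 1 h, RT. Measured by: high-throughput flow cytometry of beads, ex 488, em 535 nm. Evaluation: percent drop in bead-associated FITC signal.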
Rin1 Abl inh: inhibitors of human Rin1-Abl protein interaction; P00519+Q13671; TR-FRET Rin1/Abl binding, biochemical; inhibition, % at 7.35 µM; hit rate 0.4% among 360,000; AID 588664; in the data active means inhibition above about 5%, passing the limit was not always enough
DYRK1A inh: inhibitors of rat Dyrk1A kinase | inhibition, % at 12.5 µM | hit rate 0.43% among 310,000 | Q63470 | ADP-Glo luminescence, NFATc1 peptide; in the data active means inhibition above about 50%;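 further: plate controls were vehicle with enzyme for no effect and no enzyme for full effect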
STK33 kinase inh: inhibitors of human STK33 kinase. purified STK33, MBP phosphorylation, ADP-Glo luminescence. inhibition, % at 10 µM. hit rate 0.073% among 320,000;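 active means inhibition at or above 25%, using the most active replicate where run in duplicate; inactive means inhibition below 25%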
GSK3A inh: human GSK-3 alpha kinase inhibition; P49840; ADP-Glo luminescence, 60 min; inhibition, % at 10 µM; hit rate 0.1% among 320,000;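 active means more than half of replicates show inhibition above 20%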;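 further: GST-tagged GSK-3 alpha with peptide substrate and 25 µM ATP; 0% = DMSO neutral wells and 100% = GW8510 positive control wells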
Arr-AP2 CP1: inhibitors of human beta-arrestin and AP2 interaction; inhibition, % at 10 µM; shares compounds with Arr AP2 block; hit rate 2% among 1,300; GST-AP2 beads, FITC arrestin peptide binding, flow cytometry; GST-fused beta2-adaptin appendage, R879A mutant; AID 504908;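 active means inhibition above a set limit, roughly 3 SD of non-fluorescent compound noise, cut at about 38% in these data; inactive means inhibition at or below that limit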;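 further: loss of bead fluorescence from 50 nM FITC arrestin peptide bound to appendage; 0% = negative control wells and 100% = excess unlabelled arrestin peptide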
GST-FITC bead: disrupts GST binding to glutathione beads, arrestin-AP2 artifact; shares compounds with Arr AP2 block; GST-fluorescein binding to GSH beads, fluorescence, counter-screen; inhibition, % at 10 µM; hit rate 2% among 1,300; AID 588338;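 active means inhibition above 50%, about 3 SD of the inhibition seen with non-fluorescent compounds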;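 further: fluorescein maleimide labelled GST captured on 4 micron glutathione beads; higher means more loss of bead fluorescence from quenching or blocked binding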
* marks the source's active call; other numbers are inactive results; . = not tested or not shown. Hits are enriched below; roughly 0.99% of the tested compounds scored in any of these assays.

SMILES	GSK3B inh	Arr AP2 block	Rin1 Abl inh	DYRK1A inh	STK33 kinase inh	GSK3A inh	Arr-AP2 CP1	GST-FITC bead
O=C(Nc1ccccc1)c1ccc(-c2ccc(F)cc2)s1	0.8	55.0*	2.0	-0.8	-1.3	1.6	9.8	-7.6
CCN(CC(=O)NCc1ccc(F)cc1)C(=O)C1CCN(S(=O)(=O)c2ccc(C(C)C)cc2)CC1	.	32.6	3.0	-0.4	.	.	.	.
Cc1cc(Br)ccc1OCCNCc1ccccc1	-1.1	55.9*	6.2	-5.8	0.4	-1.5	-1.8	-13.2
CC(C)(C)Nc1c(C2CCNCC2)nc2c(OCc3ccccc3)cccn12	.	.	-2.5	.	.	.	.	.
CCn1c(=O)n(CC)c2cc(N3CCCC3)c(NC(=O)c3cccc(C)c3)cc21	3.6	63.7*	3.2	-0.8	4.0	-8.7	8.9	7.3
O=C(Nc1cccc(Cl)c1)Nc1cnccn1	-1.6	-4.3	-3.3	.	-1.6	1.7	-1.5	2.1
C(=C\c1ccccc1)/CN1CCN(C(c2cccc3ccccc23)c2nnnn2-c2ccc3c(c2)OCCO3)CC1 (configuration not stated)	.	.	0.8	.	.	.	.	.
Cc1cc2cc(NC(=O)c3ccco3)ccc2[nH]1	2.8	99.6*	-5.3	4.7	0.7	0.6	-11.5	-2.0
O=C(O)CCCCCCCC(=O)O	-1.8	3.4	-2.0	10.0	-0.5	-2.9	.	.
CCOC1=C2[C@@H](CN(S(=O)(=O)c3ccc(C)cc3)[C@H]2c2cccc3ccccc23)[C@H]2C(=O)N(c3ccccc3)C(=O)[C@H]2C1	.	.	1.0	.	.	.	.	.
CSc1nc(N)nc2c1ncn2CC(=O)NCCCc1ccccc1	.	5.4	-4.5	-0.7	0.8	-1.5	.	.
CCOC(=O)C1=C(COC(=O)CNS(=O)(=O)c2ccc(NC(C)=O)cc2)NC(=O)NC1C (configuration not stated)	.	4.5	3.5	-2.5	.	.	.	.
CCn1c(=O)n(CC)c2cc(N3CCCC3)c(NC(=O)c3cccc(Cl)c3)cc21	0.7	4.3	2.2	2.7	2.8	9.4	-6.7	-0.1
O=C(c1ccncc1)N(Cc1cc2ccccc2[nH]c1=O)C1CCCCC1	6.1	-6.2	-3.5	1.3	-0.9	-0.5	.	.
COc1ccc(CC(=O)NNC2=Nc3cccc4cccc2c34)cc1	0.1	57.6*	-0.8	1.8	0.0	6.2	2.4	-3.3
CC(=O)Nc1ccc(NC(=O)Nc2ccccc2)cc1	6.4	4.4	1.0	-4.5	-3.5	0.8	.	.
Cc1ccncc1CNC(=O)c1ccccc1	.	0.7	5.4	2.4	.	.	.	.
CCn1c(=O)n(CC(=O)Nc2cc(OC)c(OC)c(OC)c2)c(=O)c2ccccc21	0.8	14.0	3.6	2.7	-0.4	.	-13.1	-4.0
COC(=O)CC#N	.	17.4	-1.6	.	1.4	-1.9	.	.
O=C(COc1ccccc1Br)NC(=O)NC1CCCC1	.	55.8*	1.4	-0.8	.	.	-7.3	-8.1
CCOc1ccccc1CNn1cnnc1SCC(=O)NC(C)(C)C	.	.	5.1	.	.	.	.	.
CCCCn1cnc2c(SCc3ccccc3F)nc(N)nc21	.	11.4	-0.9	-6.0	.	.	.	.
CC1(C)CC(=O)C2=C(C1)Oc1ncn(CCCn3ccnc3)c(=N)c1C2c1ccccc1 (configuration not stated)	-2.4	-3.3	3.5	.	-2.8	0.8	.	.
C[C@H](CO)N1C[C@H](C)[C@@H](CN(C)S(=O)(=O)c2ccc(F)cc2)Oc2ccc(NC(=O)Nc3ccccc3)cc2C1=O	.	-5.2	3.1	9.2	0.4	-0.7	.	.
O=C1Nc2ccc(NS(=O)(=O)c3cccs3)c3cccc1c23	2.0	96.3*	-3.5	-2.0	2.1	3.4	12.6	1.6
SMILES	GSK3B inh	Arr AP2 block	Rin1 Abl inh	DYRK1A inh	STK33 kinase inh	GSK3A inh	Arr-AP2 CP1	GST-FITC bead
O=C(c1ccco1)N(Cc1cc2ccccc2[nH]c1=O)C1CCCCC1	2.5	79.4*	1.0	0.2	-0.3	-0.7	16.6	-9.4
COc1cccc(-c2cnc(C(O)c3ccc(Cl)c(F)c3)[nH]2)c1 (configuration not stated)	.	.	-1.3	.	.	.	.	.
CCOc1cccc(-c2cc(=O)[nH][nH]2)c1	3.0	73.6*	-1.7	17.7	-0.9	1.2	-4.0	-4.6
CC(C(=O)NC1CCCCCC1)n1cc([N+](=O)[O-])cn1 (configuration not stated)	0.1	9.0	3.3	-6.9	-0.7	0.9	.	.
CC1(C(=O)NS(=O)(=O)c2ccc(Cl)s2)CCN1C(=O)c1ccc(C2CCCCC2)cc1 (configuration not stated)	.	.	-4.1	.	.	.	.	.
O=C(N=c1ccn(-c2nc3ccccc3nc2NS(=O)(=O)c2ccccc2)cc1)c1cccs1	2.4	57.9*	1.2	0.3	0.0	0.1	-11.1	59.9*
O=C(Nc1cccc(Cl)c1)c1cnccn1	-0.5	32.5	2.7	7.5	0.6	0.4	.	.
O=C(CCNC(=O)c1ccc(Br)cc1)NCc1ccccc1F	.	55.1*	3.9	10.6	-0.4	-1.4	-5.9	-1.1
COc1cc2c(cc1OC)C(=O)CCS2	-3.3	74.6*	1.5	2.6	0.5	0.3	11.6	-4.4
COc1ccccc1N(CC(=O)N(C)Cc1ccccc1)S(=O)(=O)c1cccs1	.	-0.1	-0.4	-3.2	-0.9	-0.2	.	.
Cc1noc(C(=O)Nc2ccc(F)c(Cl)c2)c1Cl	-1.1	5.3	2.0	-0.1	-0.3	-4.1	.	.
CCOC(=O)N1CCN(C(=O)CCSCCc2ccncc2)CC1	-1.5	56.8*	-2.8	1.1	-0.8	-0.3	-5.5	-6.5
CC1CC(C)CN(CCCNC(=O)C2CCN(c3nnc(-n4cccc4)s3)CC2)C1 (configuration not stated)	-1.6	14.4	0.7	.	1.4	1.4	.	.
CCN(C(=O)Cn1cnc2c1c(=O)n(C)c(=O)n2C)C1CCCCC1	.	60.9*	3.3	.	-0.5	0.6	-2.1	-11.6
CCOc1cc(N)c(Cl)cc1C(=O)NCC1CN(Cc2ccc(F)cc2)CCO1 (configuration not stated)	-0.7	-7.9	1.2	11.1	-1.2	2.5	.	.
Cn1c(N)c(C(=O)COC(=O)c2ccccn2)c(=O)n(C)c1=O	3.7	-3.9	1.9	-1.2	-0.5	-0.7	12.6	-3.3
COc1ccc(NS(=O)(=O)c2ccc(Br)cc2)cn1	5.0	56.5*	1.7	-4.6	-1.7	-2.4	-2.2	-4.0
